From ChEMBL document CHEMBL1126940, “Synthesis and dopamine receptor modulating activity of lactam conformationally constrained analogues of Pro-Leu-Gly-NH2” (J Med Chem, 1993)
Residues, ends and D or L forms follow the SMILES beside them.

Tests used:
[1] = molecular target: T1, Dopamine receptor (Bos taurus) (UniProt Q95136+P20288); test: In vitro ability to enhance the binding of [3H]-ADTN to dopamine receptor obtained from bovine caudate membranes at a concentration of 10E-7 M
Method in brief: (§1)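 Striatal synaptosomal membranes from bovine caudate incubated with [3H]ADTN with or without (control) peptide at 10^-12–10^-4 M, in triplicate, 37°C for 10 min, no preincubation; filtered, filters counted by liquid scintillation. Nonspecific binding defined with 10 μM (+)-butaclamol. Result expressed as percent enhancement over control; average ± SEM of three or four experiments; unpaired t-test on dpm.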

[2] = molecular target: T1, Dopamine receptor (Bos taurus); test: In vitro ability to enhance the binding of [3H]ADTN to dopamine receptor obtained from bovine caudate membranes at a concentration of 10E-4 M; method in brief: as §1
[3] = molecular target: T1, Dopamine receptor (Bos taurus); test: In vitro ability to enhance the binding of [3H]ADTN to dopamine receptor obtained from bovine caudate membranes at a concentration of 10E-9 M; method in brief: as §1
[4] = molecular target: T1, Dopamine receptor (Bos taurus); test: In vitro ability to enhance the binding of [3H]ADTN to dopamine receptor obtained from bovine caudate membranes at a concentration of 10E-6 M; method in brief: as §1
[5] = molecular target: T1, Dopamine receptor (Bos taurus); test: In vitro ability to enhance the binding of [3H]-ADTN to dopamine receptor obtained from bovine caudate membranes at a concentration of 10E-11 M; method in brief: as §1
[6] = molecular target: T1, Dopamine receptor (Bos taurus); test: In vitro ability to enhance the binding of [3H]ADTN to dopamine receptor obtained from bovine caudate membranes at a concentration of 10E-8 M; method in brief: as §1
[7] = molecular target: T1, Dopamine receptor (Bos taurus); test: In vitro ability to enhance the binding of [3H]ADTN to dopamine receptor obtained from bovine caudate membranes at a concentration of 10E-5 M; method in brief: as §1
[8] = molecular target: T1, Dopamine receptor (Bos taurus); test: In vitro ability to enhance the binding of [3H]ADTN to dopamine receptor obtained from bovine caudate membranes at a concentration of 10E-12 M; method in brief: as §1
[9] = molecular target: T1, Dopamine receptor (Bos taurus); test: In vitro ability to enhance the binding of [3H]ADTN to dopamine receptor obtained from bovine caudate membranes at a concentration of 10E-10 M; method in brief: as §1

SMILES	Increase [1]	Increase [2]	Increase [3]	Increase [4]	Increase [5]	Increase [6]	Increase [7]	Increase [8]	Increase [9]
NC(=O)CN1CC[C@H](NC(=O)C2CCCN2)C1=O (some centres not stated)	5.6%	1.4%	23%	2.8%	12%	9.2%	1.6%	2.2%	24.4%
NC(=O)CN1CCCC[C@@H](NC(=O)C2CCCN2)C1=O (some centres not stated)	38%	17%	30%	61%	8%	35%	27%		15%
NC(=O)CN1OC[C@H](NC(=O)C2CCCN2)C1=O (some centres not stated)	30%	7%	6.8%	54%	2%	14%	37%	2%	2.5%
NC(=O)CN1C(=O)C[C@H](NC(=O)C2CCCN2)C1=O (some centres not stated)	42%	13%	4.6%	38%	5.5%	13.5%	33%	4%	3.3%
NC(=O)CN1C[C@H](NC(=O)C2CCCN2)C1=O (some centres not stated)	8%	9.5%	3.9%	27%		5%	22%	1.5%	2.5%
NC(=O)CN1CCC[C@@H](NC(=O)C2CCCN2)C1=O (some centres not stated)	16%		4%	43%	4%	11%	18%	2%	3%
CC(C)C[C@H](NC(=O)[C@@H]1CCCN1)C(=O)NCC(N)=O (H-Pro-Leu-Gly-NH2)				27%					
